# Calls of active or inactive are those of the source. No cut-off for these calls is given here.
# What was measured:
# [1] = molecular target: Apoptosis regulator Bcl-2 (Homo sapiens, UniProt P10415); test: Inhibition of GST-tagged recombinant Bcl2 interaction with biotinylated Bim peptide by ELISA based competitive binding assay
# Method in brief: (§1)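 Plates coated with anti-GST antibody (1 µg/mL, overnight, 4 °C), blocked in PBS/1% BSA. GST-tagged Bcl-xL, Bcl-2, Bfl-1 or Mcl-1 (10 ng/mL) bound 2 h, RT. Compound added for 1 h, then biotinylated Bim peptide (1 nM) for 1 h. HRP-streptavidin detection, acid stop, OD 450 nm; EC50 derived.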
# IM-9 [2] = test: Induction of apoptosis in human IM9 cells at 10 uM incubated for 24 hrs by Annexin V and propidium iodide staining based FACS method; format: functional, cell-based
# Method in brief: (§2)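 Tumour lines grown in RPMI with 10% FBS, 2 mM glutamine, 10 mM Hepes and gentamicin; PBMC from healthy donors, purified on Ficoll gradient, same medium. Cells exposed 24 h, then Annexin V/propidium iodide labelling and flow cytometry. Specific viability = (% viable treated × 100)/% viable untreated.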
# [3] = molecular target: Induced myeloid leukemia cell differentiation protein Mcl-1 (Homo sapiens, UniProt Q07820); test: Inhibition of GST-tagged recombinant Mcl1 interaction with biotinylated Bim peptide by ELISA based competitive binding assay; method in brief: as §1
# Induced myeloid leukemia cell differentiation protein Mcl-1, sequence (Q07820 whole entry): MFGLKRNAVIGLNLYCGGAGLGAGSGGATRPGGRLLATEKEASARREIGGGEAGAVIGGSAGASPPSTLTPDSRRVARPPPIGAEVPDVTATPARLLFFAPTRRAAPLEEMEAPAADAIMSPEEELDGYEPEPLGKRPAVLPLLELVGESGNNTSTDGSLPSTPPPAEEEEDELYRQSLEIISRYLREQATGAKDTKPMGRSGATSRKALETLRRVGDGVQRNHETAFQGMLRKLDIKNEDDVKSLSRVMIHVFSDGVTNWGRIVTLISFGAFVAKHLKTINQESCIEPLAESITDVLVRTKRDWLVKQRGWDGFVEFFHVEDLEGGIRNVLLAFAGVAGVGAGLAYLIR
# Bcl-2-related protein A1 = molecular target: T1, Bcl-2-related protein A1 (Homo sapiens, UniProt Q16548); test: Inhibition of GST-tagged recombinant Bfl1 interaction with biotinylated Bim peptide by ELISA based competitive binding assay; method in brief: as §1
# T1 sequence (Q16548 whole entry): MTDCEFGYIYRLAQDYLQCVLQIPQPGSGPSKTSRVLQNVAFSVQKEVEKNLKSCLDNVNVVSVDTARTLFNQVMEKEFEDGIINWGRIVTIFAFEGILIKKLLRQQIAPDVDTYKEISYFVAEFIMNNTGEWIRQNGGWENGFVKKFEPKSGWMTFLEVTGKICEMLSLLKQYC
# PBMC = test: Induction of apoptosis in human PBMCs at 5 or 10 uM incubated for 24 hrs by Annexin V and propidium iodide staining based FACS method; format: cell-based; method in brief: as §2
# Bcl-2-like protein 1 [4] = molecular target: T2, Bcl-2-like protein 1 (Homo sapiens, UniProt Q07817); test: Inhibition of GST-tagged recombinant Bcl-XL interaction with biotinylated Bim peptide by ELISA based competitive binding assay; method in brief: as §1
# T2 sequence (Q07817 whole entry): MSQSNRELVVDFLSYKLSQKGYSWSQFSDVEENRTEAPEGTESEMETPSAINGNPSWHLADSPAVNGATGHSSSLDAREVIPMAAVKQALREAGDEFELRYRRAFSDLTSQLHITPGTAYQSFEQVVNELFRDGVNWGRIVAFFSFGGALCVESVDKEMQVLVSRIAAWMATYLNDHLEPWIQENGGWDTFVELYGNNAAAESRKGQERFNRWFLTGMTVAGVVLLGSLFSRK
# MEF [5] = test: Induction of cell death in mouse MEF cells containing Bax/Bak double knock out at 1.25 to 10 uM by Annexin V and propidium iodide staining based FACS method; format: functional
# Method in brief: (§3)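 Wild-type and DKO MEFs kept in DMEM with 10% FBS, 2 mM glutamine, 10 mM Hepes and gentamicin. Cultured in medium alone or with compound, staurosporine 1 µM as reference. Viability read by flow cytometry; mean ± SEM of 3 independent experiments.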
# RS4-11 [6] = test: Induction of apoptosis in human RS4:11 cells at 10 uM incubated for 24 hrs by Annexin V and propidium iodide staining based FACS method; format: functional, cell-based; method in brief: as §2
# Bcl-2-like protein 1 [7] = molecular target: T2, Bcl-2-like protein 1; test: Inhibition of Bcl-XL-mediated cell death reduction expressed in serum starved mouse 3T3 cells assessed as residual cell viability at 5 uM incubated for 96 hrs by propidium iodide staining based FACS method; settings: NIH3T3
# Method in brief: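 3T3 cells infected with pMig-hBcl-xL vector to overexpress human Bcl-xL, maintained in DMEM/10% FBS. Compound 5 µM given under serum starvation; % residual viability scored at 96 h by propidium iodide staining and FACS.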
# BP3 [8] = test: Induction of apoptosis in human BP3 cells at 10 uM incubated for 24 hrs by Annexin V and propidium iodide staining based FACS method; format: functional, cell-based; method in brief: as §2
# BP3 [9] = test: Induction of apoptosis in human BP3 cells at 5 uM incubated for 24 hrs by Annexin V and propidium iodide staining based FACS method; format: functional, cell-based
# Method in brief: (§4)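 Cells grown in RPMI with 10% FBS, 2 mM glutamine, 10 mM Hepes and gentamicin. Exposed to compound for 24 h, then labelled with Annexin V and propidium iodide and read by flow cytometry. Specific viability = (% viable treated × 100)/% viable untreated.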
# IM-9 [10] = test: Induction of apoptosis in human IM9 cells at 5 uM incubated for 24 hrs by Annexin V and propidium iodide staining based FACS method; format: functional, cell-based; method in brief: as §4
# MEF [11] = test: Induction of cell death in mouse MEF cells containing Bax/Bak double knock out at 1 uM by Annexin V and propidium iodide staining based FACS method; format: functional
# Method in brief: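 Wild-type and Bax/Bak double-knockout MEFs were grown in DMEM with 10% FBS, 2 mM glutamine, 10 mM Hepes and gentamicin. They were treated for 24 h and stained with propidium iodide, with or without Annexin V, then analysed by flow cytometry. Data are mean ± SEM of 3 independent experiments.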
# RS4-11 [12] = test: Induction of apoptosis in human RS4:11 cells at 5 uM incubated for 24 hrs by Annexin V and propidium iodide staining based FACS method; format: functional, cell-based; method in brief: as §4
# MEF [13] = test: Induction of cell death in mouse MEF cells containing Bax/Bak double knock out at 10 uM by Annexin V and propidium iodide staining based FACS method; format: functional; method in brief: as §3
# Apoptosis regulator Bcl-2, sequence (P10415 whole entry): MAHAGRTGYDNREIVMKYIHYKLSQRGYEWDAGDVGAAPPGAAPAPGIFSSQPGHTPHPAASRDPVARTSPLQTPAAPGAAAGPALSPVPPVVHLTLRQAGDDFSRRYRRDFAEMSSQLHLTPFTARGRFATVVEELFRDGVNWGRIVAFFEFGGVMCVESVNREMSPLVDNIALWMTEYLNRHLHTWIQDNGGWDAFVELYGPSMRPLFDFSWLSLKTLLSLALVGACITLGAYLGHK
smiles,measurement,setting,value
CCOc1ccc2c(C(C)C)cc(-c3cc4ccccc4nc3N3CCCC3)cc2n1,EC50,[1],3.5 µM
same,Activity,IM-9 [2],Active
same,EC50,[3],2.1 µM
same,EC50,Bcl-2-related protein A1,25.5 µM
same,Activity,PBMC,Non-toxic
same,EC50,Bcl-2-like protein 1 [4],6.2 µM
same,Activity,MEF [5],inactive
same,Activity,RS4-11 [6],Active
same,Activity,Bcl-2-like protein 1 [7],0.42%
same,Activity,BP3 [8],inactive
CCOc1ccc2c(C(C)C)cc(-c3cc4c(C(C)C)cc(-c5cc6ccccc6nc5N5CCCC5)cc4nc3OCC)cc2n1,Activity,Bcl-2-like protein 1 [7],95.3%
CCCOc1nc2ccccc2cc1-c1cc(C(C)C)c2cc(-c3cc(C(C)C)c4ccc(N5CCCC5)nc4c3)c(OCCC)nc2c1,Activity,Bcl-2-like protein 1 [7],94.6%
CCOc1nc2cccc(C(C)C)c2cc1-c1cc(C(C)C)c2ccc(N3CCOCC3)nc2c1,Activity,Bcl-2-like protein 1 [7],70.3%
CCCOc1nc2ccccc2cc1-c1cc(C(C)C)c2ccc(N3CCOCC3)nc2c1,EC50,[1],6.6 µM
same,Activity,IM-9 [2],inactive
same,EC50,[3],11.6 µM
same,EC50,Bcl-2-related protein A1,17.8 µM
same,EC50,Bcl-2-like protein 1 [4],> 100 µM
same,Activity,RS4-11 [6],inactive
same,Activity,Bcl-2-like protein 1 [7],55.5%
same,Activity,BP3 [8],inactive
CC(C)=CCC[C@]1(C)C=Cc2c(O)c3c(c(CC=C(C)C)c2O1)O[C@]12C(=C[C@@H]4C[C@H]1C(C)(C)O[C@@]2(C/C=C(/C)C(=O)O)C4=O)C3=O,Activity,BP3 [9],inactive
same,Activity,IM-9 [10],inactive
same,Activity,MEF [11],Active
same,Activity,RS4-11 [12],inactive
CN(C)CC[C@H](CSc1ccccc1)Nc1ccc(S(=O)(=O)NC(=O)c2ccc(N3CCN(Cc4ccccc4-c4ccc(Cl)cc4)CC3)cc2)cc1[N+](=O)[O-],Activity,IM-9 [2],Active
same,Activity,MEF [13],inactive
same,Activity,RS4-11 [6],Active
same,Activity,BP3 [8],Active
CCCOc1nc2ccccc2cc1-c1cc(C(C)C)c2cc(-c3cc(C(C)C)c4ccc(N5CCOCC5)nc4c3)c(OCCC)nc2c1,Activity,Bcl-2-like protein 1 [7],92.9%
CCCOc1ccc2c(C(C)C)cc(-c3cc4c(C(C)C)cc(-c5cc6ccccc6nc5N5CCCC5)cc4nc3OCCC)cc2n1,Activity,Bcl-2-like protein 1 [7],92.8%
CCCOc1ccc2c(C(C)C)cc(-c3cc4ccccc4nc3N3CCOCC3)cc2n1,EC50,[1],9.2 µM
same,EC50,[3],7.9 µM
same,EC50,Bcl-2-related protein A1,8.2 µM
same,EC50,Bcl-2-like protein 1 [4],> 100 µM
same,Activity,Bcl-2-like protein 1 [7],32.7%
same,Activity,BP3 [8],inactive
CN[C@@H]1C[C@H]2O[C@@](C)([C@@H]1OC)n1c3ccccc3c3c4c(c5c6ccccc6n2c5c31)C(=O)NC4,Activity,MEF [11],Active
CCOc1nc2cc(-c3cc4ccccc4nc3N3CCOCC3)cc(C(C)C)c2cc1-c1cc(C(C)C)c2ccc(N3CCCC3)nc2c1,Activity,Bcl-2-like protein 1 [7],92.2%
CC(C)c1cc(-c2cc3ccccc3nc2N2CCOCC2)cc2nc(N3CCOCC3)ccc12,Activity,Bcl-2-like protein 1 [7],67.9%
COC1=CC(c2cc3ccccc3[nH]2)=N/C1=C\c1[nH]c(C)cc1C [OBATOCLAX],EC50,[1],0.3 µM
same,Activity,IM-9 [2],Active
same,Activity,MEF [13],inactive
same,EC50,[3],0.5 µM
same,EC50,Bcl-2-related protein A1,0.6 µM
same,EC50,Bcl-2-like protein 1 [4],0.9 µM
same,Activity,RS4-11 [6],Active
same,Activity,BP3 [8],Active
CCOc1nc2ccccc2cc1-c1cc(C(C)C)c2cc(-c3cc(C(C)C)c4ccc(N5CCCC5)nc4c3)c(OCC)nc2c1,Activity,Bcl-2-like protein 1 [7],92.3%
CCCOc1nc2cc(-c3cc4ccccc4nc3N3CCCC3)cc(C(C)C)c2cc1-c1cc(C(C)C)c2ccc(N3CCCC3)nc2c1,Activity,Bcl-2-like protein 1 [7],90.5%
CCOc1nc2ccccc2cc1-c1cc(C(C)C)c2cc(-c3cc(C(C)C)c4ccc(N5CCOCC5)nc4c3)c(OCC)nc2c1,Activity,Bcl-2-like protein 1 [7],93.6%
CCCOc1ccc2c(C(C)C)cc(-c3cc4ccccc4nc3N3CCCC3)cc2n1,Activity,Bcl-2-like protein 1 [7],84.4%
CCOc1nc2cc(-c3cc4ccccc4nc3N3CCCC3)cc(C(C)C)c2cc1-c1cc(C(C)C)c2ccc(N3CCOCC3)nc2c1,Activity,Bcl-2-like protein 1 [7],91%
CCCOc1nc2cc(-c3cc4ccccc4nc3N3CCCC3)cc(C(C)C)c2cc1-c1cc(C(C)C)c2ccc(OCC)nc2c1,Activity,Bcl-2-like protein 1 [7],94.5%
CCOc1nc2cc(-c3cc4ccccc4nc3N3CCOCC3)cc(C(C)C)c2cc1-c1cc(C(C)C)c2ccc(N3CCOCC3)nc2c1,Activity,Bcl-2-like protein 1 [7],96.5%
CCOc1nc2cc(-c3cc4ccccc4nc3N3CCCC3)cc(C(C)C)c2cc1-c1cc(C(C)C)c2ccc(N3CCCC3)nc2c1,Activity,Bcl-2-like protein 1 [7],95.1%
CCOc1nc2cccc(C(C)C)c2cc1-c1cc(C(C)C)c2ccc(N3CCCC3)nc2c1,Activity,Bcl-2-like protein 1 [7],91.6%
CCCOc1nc2cc(-c3cc4ccccc4nc3N3CCOCC3)cc(C(C)C)c2cc1-c1cc(C(C)C)c2ccc(N3CCOCC3)nc2c1,Activity,Bcl-2-like protein 1 [7],81.6%
CCCOc1ccc2c(C(C)C)cc(-c3cc4c(C(C)C)cc(-c5cc6ccccc6nc5N5CCOCC5)cc4nc3OCCC)cc2n1,Activity,Bcl-2-like protein 1 [7],92.3%
CCCOc1ccc2c(C(C)C)cc(-c3cc4c(C(C)C)cc(-c5cc6ccccc6nc5N5CCCC5)cc4nc3OCC)cc2n1,Activity,Bcl-2-like protein 1 [7],96.4%
CCCOc1nc2cc(-c3cc4ccccc4nc3N3CCOCC3)cc(C(C)C)c2cc1-c1cc(C(C)C)c2ccc(N3CCCC3)nc2c1,Activity,Bcl-2-like protein 1 [7],93.4%
CCOc1ccc2c(C(C)C)cc(-c3cc4ccccc4nc3N3CCOCC3)cc2n1,EC50,[1],2.7 µM
same,Activity,IM-9 [2],inactive
same,EC50,[3],3.5 µM
same,EC50,Bcl-2-related protein A1,24 µM
same,EC50,Bcl-2-like protein 1 [4],14.6 µM
same,Activity,RS4-11 [6],inactive
same,Activity,Bcl-2-like protein 1 [7],37.9%
same,Activity,BP3 [8],inactive
CCCOc1nc2cc(-c3cc4ccccc4nc3N3CCCC3)cc(C(C)C)c2cc1-c1cc(C(C)C)c2ccc(N3CCOCC3)nc2c1,Activity,Bcl-2-like protein 1 [7],96.5%
CCCOc1nc2ccccc2cc1-c1cc(C(C)C)c2ccc(N3CCCC3)nc2c1,Activity,Bcl-2-like protein 1 [7],86.8%
CCCOc1nc2cc(-c3cc4ccccc4nc3N3CCOCC3)cc(C(C)C)c2cc1-c1cc(C(C)C)c2ccc(OCC)nc2c1,Activity,Bcl-2-like protein 1 [7],95.2%
CC(C)c1cc(-c2cc3ccccc3nc2N2CCCC2)cc2nc(N3CCCC3)ccc12,EC50,[1],1.4 µM
same,Activity,IM-9 [2],inactive
same,EC50,[3],2.3 µM
same,EC50,Bcl-2-related protein A1,21.5 µM
same,EC50,Bcl-2-like protein 1 [4],> 100 µM
same,Activity,RS4-11 [6],inactive
same,Activity,Bcl-2-like protein 1 [7],4.37%
same,Activity,BP3 [8],inactive
